Source: ChEMBL document CHEMBL4513216, “Probing the Open Global Health Chemical Diversity Library for Multistage-Active Starting Points for Next-Generation Antimalarials” (ACS Infect Dis, 2020)

Experiment: Toxicity liver stage against HepG2, at 10uM
Assay type: cell-based
Parameters: test concentration 10 uM, cell line HepG2-A16-CD81EGFP
Conditions: human, HepG2-A16-CD81EGFP cells; read-out: INHIBITION
How it was run: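 Uninfected HepG2-A16-CD81EGFP cells, 3 × 10^3 per well, 1536-well, plated on prespotted compound at 10 μM final, parasite-free screening media added to match infected plates; puromycin 10 μM positive, DMSO 0.5% negative; run in parallel with 48 h PbLuc assay at 37 °C, 5% CO2; viability by CellTiter-Glo luminescence, normalized to controls.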

SMILES | cytotoxicity at 10 µM [%]
O=C(NC[C@H]1OC[C@@H](NC2CCC(F)(F)CC2)[C@@H]1O)c1cccs1 | -7.34
CCn1nnc(NCc2ccccc2OCc2ccc(Cl)cc2)n1 | -0.139
CC(C)(C)OC(=O)Cn1cccc(S(=O)(=O)N2CCCC2)c1=O | 5.54
O=C(Cn1cnc(-c2cccs2)cc1=O)Nc1cccnc1 | -3.69
O=C(Cc1cccs1)N1CCOCC1CO (stereo unspecified) | -4.63
COC1(CNC(=O)c2ccc3nsnc3c2)CCSC1 (stereo unspecified) | -1.36
Cc1ccc(CN2C[C@H](N(C)Cc3cncnc3)[C@H]3OCCC[C@H]32)o1 | -149
Cn1cnc(C(=O)N2CC3(CCN(S(=O)(=O)c4ccccc4)C3)C2)c1 | 3.8
CN(C)C(=O)N1CCC2(CC(=O)N(c3ccc4c(c3)OCO4)C2)C1 (stereo unspecified) | 8.04
O=C(Nc1ccccc1)C1=NOC2(CCCNC2)C1 (stereo unspecified) | 1.02
CC(=O)N1CC(=O)N(c2ccsc2)CC12CCN(Cc1ccoc1)C2 (stereo unspecified) | 5.56
O=C(c1cccs1)N1CCCn2c(nc(CN3CCCC3)cc2=O)C1 | -3.32
Cc1ccc(N2CCCc3sc(C(=O)NCCO)nc32)nn1 | 13.3
COC[C@@]12CCO[C@@H]1CCN(C(=O)COc1ccc(C)cc1)C2 | 1.39
Cc1nc(CN2CC3(CCN(c4nccs4)C3)CC2=O)cs1 (stereo unspecified) | -0.646
Cc1ccc2c(ccn2CCC(=O)NC[C@@H]2CCCN3CCCC[C@H]23)c1 | 2.29
CC1=Nc2c(c(=O)[nH]n2C(C)C)C(c2ccc(F)c(F)c2)S1 (stereo unspecified) | -5
COc1ccc(S(=O)(=O)N2CCC(S(C)(=O)=O)CC2)cc1C | 2.4
CC(=O)N[C@@H]1CN(C(=O)c2cccc(C(F)(F)F)c2)C[C@H]1O | 1.9
CNc1ccc(C2CN(c3cc(C)nc(N)n3)CCO2)nc1 (stereo unspecified) | 4.72
CCCC(=O)N1CCCC1(C)c1nc(C)no1 (stereo unspecified) | 0.79
CNC(=O)C1CN(Cc2cc(C)on2)CCN(C2CCOCC2)C1 (stereo unspecified) | 9.81
CNC(=O)c1ccc(C2CN(CC(=O)N(C)C)CCO2)nc1 (stereo unspecified) | 7.15

SMILES | cytotoxicity at 10 µM [%]
Cc1ccn(CCNC(=O)C2(C)CC(c3ccccc3)=NO2)n1 (stereo unspecified) | 8.46
COCCN1CCCC1(C)c1nc(C)cc(N)n1 (stereo unspecified) | -3.73
O=C(c1ccco1)N(c1ccc(F)cn1)C1CCOCC1 | -19.8
Clc1ccc(N2CCN(CCCN3CCCCC3)CC2)nc1 | 0.563
Cc1nc(CN(C)C(=O)Nc2cccc(COC(C)C)c2C)no1 | 3.95
CC1CN(C(=O)Nc2cc(C(F)(F)F)c[nH]c2=O)CCO1 (stereo unspecified) | 3.44
CCc1ccc(C(=O)NC[C@H]2CCCN2C(=O)c2ccc(CC)o2)o1 | -5.54
c1ccc(-c2nc(SCc3nnc(C4CC4)o3)n[nH]2)nc1 | -1.78
CN(C)CCn1cc(NC(=O)NC(C)(C)c2nccs2)cn1 | -2.85
N#CC(NC(=O)CC(F)(F)F)c1ccsc1 (stereo unspecified) | 7.61
CCN(CC)C1CCN(C(=O)NCc2cccc(NC(C)=O)c2)C1 (stereo unspecified) | 4.55
O=C(NC1CC1)c1cc(Cl)ccc1-n1cnnn1 | 3.73
NC(=O)C1CCN(c2ccc3cc(Br)ccc3n2)C1 (stereo unspecified) | 7.87
COc1c(CNCc2ccccc2Cn2cncn2)c(C)nn1C | 1.56
CCc1ccc(C(=O)N(CC(F)(F)F)C2CCCOC2)o1 (stereo unspecified) | -7.59
O=C(NCc1nccn1CCc1ccccc1)NCC1(O)CCC1 | -2.97
Cc1nccn1C1CCCN(C(=O)c2cnn(C)c2C2CC2)C1 (stereo unspecified) | -5.92
Cc1ccc(CCNC(=O)N2CCC(Cc3cnn(C)c3)C2)cn1 (stereo unspecified) | 3.71
CC1CN(C)c2ccccc2CN1C(=O)c1cscn1 (stereo unspecified) | -1.03
Cc1ccc(CCC(C)NC2CCN(C(N)=O)CC2)cc1 (stereo unspecified) | -0.613
CC(C)(C)CCNC(=O)c1ccc(Cl)c(NS(C)(=O)=O)c1 | -3.85
COCC(C)(C#N)NC(=O)COc1ccccc1Br (stereo unspecified) | 5.67
COCCN1CCN(CC(=O)N(C)Cc2ccc(C)o2)CC1C (stereo unspecified) | -127

SMILES | cytotoxicity at 10 µM [%]
O=C(COCC1CC1)NCC(c1ccccc1)N1CCc2sccc2C1 (stereo unspecified) | 16.6
CN(C)c1cccc(CNC(=O)Nc2ccc3[nH]nnc3c2)n1 | 3.15
Cc1nc(CNC(C(=O)N2CCOCC2)c2ccccc2)cs1 (stereo unspecified) | 7.33
CCc1nc(CC(=O)N2CCC(C(=O)N3CCCC3)CC2)cs1 | -2.71
COC(=O)N1CCCC(C(=O)N2CCCCC2)C1 (stereo unspecified) | -8.58
COc1ccc(C(C#N)NC(=O)CC2=CCCCC2)c(OC)c1 (stereo unspecified) | 10.7
CC(=O)N1CCCN(C(=O)NCCCc2cn[nH]c2C)CC1 | -9.67
Cc1ccccc1-c1cc(NC(=O)Cn2ccccc2=O)n(C)n1 | 3.8
CC(C)(C)OC(=O)NC1(c2noc(-c3ccco3)n2)CCC1 | -0.657
CC(C)OCCOCC(O)CN(C)C(=O)Nc1ccc(F)cc1Cl (stereo unspecified) | 10.7
CC1COCCN1C(=O)NCCn1ccnc1 (stereo unspecified) | -50.4
O=C(NC1CCN(c2ncccc2F)C1)c1cccc(-n2ccnc2)c1 (stereo unspecified) | 9.49
CCSCCC(=O)Nc1ncn(CC(=O)NCc2ccccc2)n1 | 20
CN(C)CCn1c(=O)oc2ccc(NC(=O)CC(C)(C)C)cc21 | -2.28
CCN(C)c1ccc(C(=O)N(CCOC)Cc2ccccn2)cc1 | -3.96
CN(C)c1ccc(C(=O)NCC2(O)CCOCC2)cc1 | -3.34
CC(NC(=O)C1=NN(C)C(=O)CC1)c1ccc(Cl)cc1Cl (stereo unspecified) | -10.4
CCc1ccc(CNC(=O)NC(C)CN2CCOCC2)s1 (stereo unspecified) | -1.84
NC(=O)c1ccc(CN2CCCC(N3CCCC3)C2)cc1 (stereo unspecified) | -3.63
CSc1cccc(NC(=O)N2CCC3(CCC(=O)N(C4CC4)C3)CC2)c1 | 9.27
CC(C)n1cc(-c2nc3cc(S(=O)(=O)N4CCCC4)ccc3n2C)cn1 | 1.12
Cc1c[nH]c(CN2CCOC(c3ccc(F)cc3)C2)c(C)c1=O (stereo unspecified) | -1.82
CN1CCCN(C[C@@H]2CN(C(=O)CCc3cn[nH]c3)C[C@@H]2CO)CC1 | 2.72

SMILES | cytotoxicity at 10 µM [%]
COc1ccc2c(c1)OCC(CNC(=O)c1cc[nH]c1C)C2 (stereo unspecified) | 3.34
Cc1cnc(CNC(=O)C2CCOc3ccccc3C2)cn1 (stereo unspecified) | -2.21
CCc1ccc(CNC[C@H]2C[C@@H](CO)N(C)[C@H]2c2ccccc2F)o1 | -3.09
CN1CCCCC1CCC(=O)NCCCn1ncc2ccccc21 (stereo unspecified) | -13.3
CC(C)(C)c1ncc2c(n1)CN(C(=O)c1ccc(-n3cnnn3)cc1)C2 | -1.98
CCCc1n[nH]cc1C(=O)NCC1COc2cc(OC)ccc2C1 (stereo unspecified) | -0.506
Cc1nc(CCNC(=O)C2CCN(C(C)C)CC2)sc1Cl | -8.06
O=C(NC1CCCN(CCc2ccccc2)C1)c1ccccn1 (stereo unspecified) | -5.42
CC(=O)NCCNC(=O)c1cc(COc2ccccc2)[nH]n1 | -1.32
CN(C)CCO[C@H]1C[C@@H](O)C12CCN(c1nccc3ccccc13)CC2 | 2.2
CCOCC(=O)N1CCC(c2nccn2CC2CC2)CC1 | -7.18
CC(=O)NC1CCN(c2cc(-c3ccccc3)nc3c(C)c(C)nn23)C1 (stereo unspecified) | -3.98
CCN(CC)CC(=O)N(C)C(c1cccc(F)c1)c1ccccn1 (stereo unspecified) | -6.54
CCN(Cc1ccc2c(c1)OCO2)S(=O)(=O)N(C)C(C)C | 8.55
COC(=O)C(NC(=O)CCc1ccco1)c1cc(F)ccc1F (stereo unspecified) | -0.448
CN(Cc1cccs1)C(=O)CN1CCCC(Cn2cncn2)C1 (stereo unspecified) | -3.95
CCOc1cc(C(=O)NS(=O)(=O)c2cccc(C#N)c2)ccc1OC | -6.69
O=C(NCCCOCC1CC1)Nc1ccc(-n2cncn2)c(F)c1 | -0.132
COc1cccc(NC(=O)NCC(O)c2ccc(F)cc2F)c1 (stereo unspecified) | -1.43
Cc1nc(C)n(CC2CCCN(CCC(=O)Nc3cc(C)on3)C2)n1 (stereo unspecified) | -1.68
N#Cc1ccc(CC(=O)N2CCC(Nc3cccnn3)CC2)cc1 | -4.11
Cc1ccccc1CN(C)C(=O)CN1CCOC(Cn2cccn2)C1 (stereo unspecified) | -5.1
Cc1cccc(CC(=O)NCCCOC(C)C)c1 | -2.25

SMILES | cytotoxicity at 10 µM [%]
CC(C)(O)CN1CCN(C(=O)c2cccnc2O)CC1 | -21.7
COCCN1CCC(CNC(=O)C2(c3cccc(C)c3)CC2)CC1 | -1.88
O=C1CCc2cc(C(=O)NCc3ccc(-n4cncn4)nc3)ccc2N1 | -11.5
Cc1ccc(C(=O)N2CCc3c(CNS(C)(=O)=O)cncc3C2)o1 | -11.3
O=C(CCc1cccc(C2CCNCC2)n1)N1CCCCC1 | -4.78
O=C(C1CCOCC1)N1CCc2ncc(CN3CCOCC3)n2CC1 | -79.6
CN(C)Cc1nnc2n1CCN(c1cnccn1)CC2 | -10.8
CC(=O)N1CC(=O)N(c2cccnc2)CC12CCN(Cc1nccs1)C2 (stereo unspecified) | 6.85
CN(C)C[C@@H]1CCC[C@@H]2CN(c3nccc(C(F)(F)F)n3)C[C@@H]21 | -2.75
CC(=O)N1C[C@H]2CCCN(Cc3ccc(C)o3)[C@H]2C1 | -1.36
CCC1=N[C@@]2(CC[C@@H]3CN(CC(=O)N(C)C)C[C@@H]32)C(=O)N1CC1CC1 | -3.5
O=C(NC1CC1)N1Cc2[nH]nc(COc3cccnc3)c2C1 | 4.77
COCC(=O)NCC1Cn2nnc(-c3ccncc3)c2CO1 (stereo unspecified) | 8.22
Cc1cccc(CN2CCC3(CCCN(C(=O)N(C)C)C3)C2=O)n1 (stereo unspecified) | 1.44
COCC(=O)N1C[C@H]2CCCC(OCc3cccnc3)[C@H]2C1 (stereo partly specified) | -5.67
Fc1cnc(N2CCC3(CC2)CN(Cc2ccccn2)CCO3)nc1 | 0.35
CC(=O)NCC1(COc2cnccn2)C[C@@H](O)[C@@H](O)C1 (stereo partly specified) | 1.47
CCNc1c(NC(=O)C(C)(C)C)c(=O)oc2ccccc12 | -1.97
CN1CC2(CCC(C(=O)N3CCOCC3)CC2)Oc2ccccc2C1=O (stereo unspecified) | 5.91
